Assay [1] relates to Plasmodium falciparum. The experiment in a line: Antiplasmodial activity against chloroquine-resistant Plasmodium falciparum W2 as parasite DNA microfluorimetric assay. The assay is classed as functional, organism-based. In outline:
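P. falciparum W2 (chloroquine-resistant) grown by the Trager–Jensen method at 2% hematocrit in RPMI 1640 with 10% human serum. Growth inhibition read microfluorimetrically by PicoGreen intercalation into parasite DNA. IC50 in µM.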

Assay [2] concerns Trypanosoma cruzi. As to the kind of experiment: Antitrypanosomal activity against Trypanosoma cruzi Tulahuen C4 infected in african green monkey Vero cells assessed as growth inhibition of […] by beta-galactosidase reporter gene assay. In kind it is functional, organism-based. In outline:
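Recombinant Tulahuen clone C4 expressing β-galactosidase reporter; […] grown inside Vero cells with test samples. β-Gal cleavage of chlorophenol red-β-D-galactoside (CPRG) read colorimetrically at 570 nm. IC50 taken as concentration giving 50% inhibition of parasite growth versus untreated control, on duplicate samples.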
On the technique in general: In a reporter assay the amount or activity of a reporter protein is the signal.

The values below come from ChEMBL document CHEMBL1158069, “Antiplasmodial metabolites isolated from the marine octocoral Muricea austera” (J Nat Prod, 2006).

What is called IC50 is the concentration that inhibits the measured activity by half.

Regarding `CC[C@H](O)CC(=O)NCCc1ccc(O)cc1`, the IC50 in assay [1] is greater than 50 µM.

Take `C=C[C@H]1CC[C@H]2[C@@H]3CC=C4C[C@@H](O[C@@H]5OC[C@@H](OC(C)=O)[C@@H](OC(C)=O)[C@@H]5OC(C)=O)CC[C@]4(C)[C@H]3CC[C@]12C`: the IC50 in assay [1] and in assay [2] was 28 µM in each case.

In assay [1], `NCCc1ccc(O)cc1` [TYRAMINE] displayed an IC50 of 160 µM.

In turn, `CCCCCCCCCCCCCC(=O)NCCc1ccc(O)cc1` gave a half-inhibitory concentration (IC50) in assay [1] of 34 µM.

`CCCCCCC(O)CCCCCCCCCCC(=O)NCCc1ccc(O)cc1` (stereo not given) showed an IC50 in assay [1] of 62 µM.

Consider `O=CNCCc1ccc(O)cc1`, for which the half-maximal inhibitory concentration (IC50) in assay [1] is greater than 50 µM.

Take `CC1CS(=O)(=O)CCN1/N=C/c1ccc([N+](=O)[O-])o1` (stereo not given) [NIFURTIMOX]: the half-maximal inhibitory concentration (IC50) in assay [2] turned out to be 11 µM.

Regarding `CC/C=C\C/C=C\C/C=C\CCCC(=O)NCCc1ccc(O)cc1`, it took 38 µM to reach half-maximal inhibition in assay [1] (IC50).

As to `C=C[C@H]1CC[C@H]2[C@@H]3CC=C4C[C@@H](O[C@@H]5OC[C@@H](O)[C@@H](OC(C)=O)[C@@H]5O)CC[C@]4(C)[C@H]3CC[C@]12C`, the half-inhibitory concentration (IC50) in assay [1] is 67 µM; in assay [2], 96 µM.

In assay [1], `CC(=O)O/C1=C/Cc2c(C)coc2C/C(C)=C/CC1` returned a 50% inhibitory concentration (IC50) greater than 50 µM.

For the molecule `CCCCCCCCCCCC(=O)O[C@@H]1[C@@H](OC(=O)CCCCCCCCCCC)[C@H](OC)OC[C@@H]1OC(=O)CCCCCCCCCCC`, the IC50 in assay [1] and in assay [2] was greater than 50 µM in each case.

`CO[C@H]1O[C@H](C)[C@H](OC(=O)c2ccccc2)[C@H](OC(=O)c2ccccc2)[C@H]1OC(=O)c1ccccc1`: the IC50 in assay [1] was 43 µM; in assay [2] it was greater than 50 µM.

As for `CO[C@H]1OC[C@H](OC(=O)c2ccccc2)[C@H](OC(=O)c2ccccc2)[C@H]1OC(=O)c1ccccc1`, the figures for the half-inhibitory concentration (IC50) in assay [1] and in assay [2] were 35 µM and greater than 50 µM, respectively.

Take `CO[C@@H]1OC[C@H](OC(=O)c2ccccc2)[C@H](OC(=O)c2ccccc2)[C@H]1OC(=O)c1ccccc1`: the IC50 in assay [1] is 21 µM; in assay [2], greater than 50 µM.

Turning to `CCCCCCCCC/C(C)=C\C(=O)NCCc1ccc(O)cc1`, the half-inhibitory concentration (IC50) was 36 µM in assay [1] and greater than 50 µM in assay [2].

For `CCCCCCCCCCCC(=O)O[C@@H]1[C@@H](OC(=O)CCCCCCCCCCC)[C@@H](OC)OC[C@@H]1OC(=O)CCCCCCCCCCC`, the IC50 in assay [1] and in assay [2] was greater than 50 µM each time.

Molecule `CCCCCCCCCCCC(=O)NCCc1ccc(O)cc1` displayed an IC50 in assay [1] of 47 µM.

On to `CCCCCCCCCC(C)CC(=O)NCCc1ccc(O)cc1` (stereo not given), for which the IC50 is 45 µM in assay [1] and greater than 50 µM in assay [2].

The molecule `O=C(CCCCC(=O)NCCc1ccc(O)cc1)NCCc1ccc(O)cc1` had an IC50 in assay [1] of 117 µM.

For `O[C@@H]1[C@@H](O)[C@@H](O)CO[C@H]1O` [L-ARABINOSE], the concentration for half-maximal inhibition (IC50) in assay [1] and in assay [2] was greater than 50 µM in each case.

Take `CO[C@@H]1OC[C@H](OC(C)=O)[C@H](OC(C)=O)[C@H]1OC(C)=O`: the half-maximal inhibitory concentration (IC50) in assay [1] and in assay [2] was greater than 50 µM each time.

Molecule `CCCCCCCCCCCCNC(=O)CCc1ccc(O)cc1` yielded an IC50 in assay [1] of 24 µM.

Take `CO[C@H]1O[C@H](COC(=O)c2ccccc2)[C@H](OC(=O)c2ccccc2)[C@H](OC(=O)c2ccccc2)[C@H]1OC(=O)c1ccccc1`: the concentration for half-maximal inhibition (IC50) in assay [1] is 29 µM; in assay [2], greater than 50 µM.

`O=C(NCCc1ccc(OC(=O)c2ccccc2)cc1)c1ccccc1` registered a concentration for half-maximal inhibition (IC50) in assay [1] of 64 µM.

As to `C=C[C@H]1CC[C@H]2[C@@H]3CC=C4C[C@@H](O[C@@H]5OC[C@@H](OC(C)=O)[C@@H](O)[C@@H]5O)CC[C@]4(C)[C@H]3CC[C@]12C`, the results for the 50% inhibitory concentration (IC50) in assay [1] and in assay [2] were 80 µM and 101 µM, respectively.

`CCCCCCCCCC(=O)NCCc1ccc(O)cc1` had a half-maximal inhibitory concentration (IC50) in assay [1] of 72 µM.

`CC(=O)NCCc1ccc(O)cc1` returned a concentration for half-maximal inhibition (IC50) in assay [1] greater than 50 µM.

As to `CO[C@@H]1O[C@H](C)[C@H](OC(=O)c2ccccc2)[C@H](OC(=O)c2ccccc2)[C@H]1OC(=O)c1ccccc1`, the half-maximal inhibitory concentration (IC50) was 36 µM in assay [1] and greater than 50 µM in assay [2].

On to `CCCCO[C@@H]1OC[C@H](OC(C)=O)[C@H](OC(C)=O)[C@H]1OC(C)=O`, for which the 50% inhibitory concentration (IC50) in assay [1] and in assay [2] was greater than 50 µM throughout.

For `C=C[C@]1(C)Cc2occ(C)c2C[C@H]1C(=C)OC(C)=O`, the IC50 in assay [1] came to 42 µM; in assay [2], 173 µM.

For the molecule `CO[C@@H]1O[C@H](COC(=O)c2ccccc2)[C@H](OC(=O)c2ccccc2)[C@H](OC(=O)c2ccccc2)[C@H]1OC(=O)c1ccccc1`, the IC50 in assay [1] and in assay [2] was greater than 50 µM in each case.

For the molecule `CCCCCCCCCCCC(=O)NCCc1cc(Br)c(O)c(Br)c1`, the IC50 in assay [1] stood at 17 µM.

`O=C(NCCc1ccc(O)cc1)c1ccccc1`: the IC50 in assay [1] was greater than 50 µM.
